One may read the EC50 as the concentration at which the effect is half-maximal.

The text below walks through data of ChEMBL document CHEMBL4052822, “Design and Synthesis of Orally Bioavailable Piperazine Substituted 4(1H)-Quinolones with Potent Antimalarial Activity: Structure-Activity and Structure-Property Relationship Studies” (J Med Chem, 2018).

For one experiment, the system named is J774. Put plainly: Cytotoxicity against mouse J774 cells after 72 hrs by CellTiter-96 aqueous one solution cell proliferation assay. The following applies: J774, 72 h. The class given is cell-based. An outline of the steps:
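Compounds from 10 µg/mL or 20 µM top concentration, 1:2 serial dilutions over 11 concentrations, 72 h at 37 °C, 5% CO2. MTS-type reagent added for 4 h, absorbance read at 490 nm. IC50 by nonlinear regression.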

The subject of experiment [1] is Plasmodium berghei. Put plainly: animal or person. As to conditions: in Mus musculus, po, read-out: INH.
The test system of experiment [2] is Plasmodium falciparum. Nature of the experiment: Antimalarial activity against pyrimethamine/chloroquine-resistant Plasmodium falciparum W2 infected in human type A-positive erythrocytes after 48 hrs by [3H]-hypoxanthine incorporation assay. The class given is functional, cell-based. A digest of the protocol:
(§1)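 Compound from 10.0 mM DMSO stock, diluted ≥1:400, then 11 concentrations in duplicate. Incubated at 37 °C under 90% N2/5% O2/5% CO2 for 48 h, then 3H-hypoxanthine added for 24 h more. CPM counted; EC50 by nonlinear regression.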

For experiment [3], the system named is Plasmodium berghei. Put plainly: Antimalarial activity against Plasmodium berghei infected in human HepG2 cells after 44 hrs by luciferase assay. The class given is functional, cell-based. As to conditions: HepG2, 44 h. A digest of the protocol:
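HepG2 cells, 75000 per well, in DMEM with 10% FBS at 37 °C, 5% CO2. 5000 Pb luciferase sporozoites from dissected mosquito salivary glands added per well for 3 h, then washed three times with PBS. Serially diluted compound added in triplicate, 44 h at 37 °C. Cells lysed, luciferase substrate added, luminescence read.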

Experiment [4] deals with Plasmodium falciparum. Put plainly: Antimalarial activity against mefloquine/chloroquine/atovaquone/pyrimethamine-resistant Plasmodium falciparum TM90-C2B infected in human type A-positive erythrocytes after 48 hrs by [3H]-hypoxanthine incorporation assay. The class given is functional, cell-based. A digest of the protocol: as §1

As for `COC(=O)c1c[nH]c2cc(CN3CCN(Cc4ccccc4)CC3)c(OC)cc2c1=O`, the EC50 was more than 20000 nM in the experiment on J774, 5.5 nM with Plasmodium falciparum [2], 9.3 nM in the experiment on Plasmodium berghei [3] and more than 2000 nM in the experiment on Plasmodium falciparum [4]. Besides, in the experiment on Plasmodium berghei [1], the inhibition in vivo at 50 mg/kg was found to be 19.3%.
`COC(=O)c1c[nH]c2cc(CN3CCN(c4ccc(C(F)(F)F)cc4)CC3)c(C)cc2c1=O`: the EC50 with J774 is more than 20000 nM; with Plasmodium falciparum [2], 0.066 nM; in the experiment on Plasmodium falciparum [4], 100 nM.
In the case of `COC(=O)c1c[nH]c2ccc(CN3CCN(c4ccc(OC)cc4)CC3)cc2c1=O`, the EC50 in the experiment on J774 was more than 20000 nM; in the experiment on Plasmodium falciparum [2] it was 160 nM; in the experiment with Plasmodium berghei [3], more than 100 nM; with Plasmodium falciparum [4], more than 2000 nM.
The matching figures for `COC(=O)c1c[nH]c2ccc(CN3CCN(c4ccccc4)CC3)cc2c1=O`: more than 20000 nM, 150 nM, 91 nM and more than 2000 nM.
With `COC(=O)c1c[nH]c2cc(N3CCN(Cc4ccccc4)CC3)c(OC)cc2c1=O`, the EC50 in the experiment on J774 was 12000 nM; in the experiment with Plasmodium falciparum [2], 64 nM; with Plasmodium falciparum [4] it was 200 nM.
In the case of `COC(=O)c1c[nH]c2cc(CN3CCN(c4ccc(C(F)(F)F)cc4)CC3)c(OC)cc2c1=O`, the EC50 in the experiment with J774 was more than 20000 nM; in the experiment with Plasmodium falciparum [2], 6.4 nM; in the experiment on Plasmodium berghei [3] it was 9.6 nM; in the experiment with Plasmodium falciparum [4], 210 nM.
Consider `COC(=O)c1c[nH]c2cc(CN3CCN(c4ccc(OC)cc4)CC3)ccc2c1=O`, for which, in the experiment with Plasmodium berghei [1], the inhibition in vivo at 50 mg/kg amounted to 39.2%. The results for the EC50 with Plasmodium falciparum [2], with Plasmodium berghei [3] and in the experiment with Plasmodium falciparum [4] were 3.6 nM, 0.12 nM and 220 nM, respectively.
As to `COC(=O)c1c[nH]c2ccc(CN3CCN(c4ccc(F)cc4)CC3)cc2c1=O`, the EC50 was more than 20000 nM in the experiment with J774, 110 nM in the experiment with Plasmodium falciparum [2] and more than 2000 nM in the experiment on Plasmodium falciparum [4].
As to `O=c1c(Cl)c[nH]c2cc(CN3CCN(c4ccc(F)cc4)CC3)ccc12`, the EC50 with J774 was more than 20000 nM; in the experiment on Plasmodium falciparum [2], 1100 nM; with Plasmodium falciparum [4], more than 2000 nM. In the experiment on Plasmodium berghei [1], the inhibition in vivo at 50 mg/kg turned out to be 71.9%.
Take `COC(=O)c1c[nH]c2cc(N3CCN(c4ccccc4)CC3)c(OC)cc2c1=O`: the EC50 in the experiment on J774 worked out at 17000 nM; with Plasmodium falciparum [2] it was 37 nM; in the experiment on Plasmodium falciparum [4], 800 nM.
`COC(=O)c1c[nH]c2ccc(CN3CCN(c4ccc(C(F)(F)F)cc4)CC3)cc2c1=O`: the EC50 was more than 20000 nM with J774, 45 nM in the experiment on Plasmodium falciparum [2], 85 nM in the experiment on Plasmodium berghei [3] and more than 2000 nM in the experiment with Plasmodium falciparum [4].
In the case of `COc1cc2c(=O)c(Br)c(C)[nH]c2cc1CN1CCN(c2ccc(C(F)(F)F)cc2)CC1`, the EC50 with J774 is more than 20000 nM; in the experiment on Plasmodium falciparum [2] it was 130 nM; in the experiment on Plasmodium falciparum [4], more than 2000 nM.
Turning to `COC(=O)c1c[nH]c2cc(N3CCN(Cc4ccccc4)CC3)ccc2c1=O`, the EC50 in the experiment with J774 was more than 20000 nM; in the experiment with Plasmodium falciparum [2] it was 16 nM; in the experiment with Plasmodium berghei [3] it was 85 nM; in the experiment with Plasmodium falciparum [4], 860 nM.
Take `COC(=O)c1c[nH]c2cc(CN3CCN(c4ccc(OC)cc4)CC3)c(C)cc2c1=O`: the EC50 in the experiment on J774 was more than 20000 nM; in the experiment with Plasmodium falciparum [2], 0.57 nM; in the experiment on Plasmodium berghei [3], 4.1 nM; in the experiment with Plasmodium falciparum [4], 180 nM.
As to `COC(=O)c1c[nH]c2cc(CN3CCN(Cc4ccc5c(c4)OCO5)CC3)ccc2c1=O`, the results for the EC50 with J774, in the experiment on Plasmodium falciparum [2] and in the experiment with Plasmodium falciparum [4] were more than 20000 nM, 160 nM and more than 2000 nM, respectively.
Take `CCN(CC)CCCC(C)Nc1ccnc2cc(Cl)ccc12` (centres undefined) [CHLOROQUINE]: the EC50 in the experiment with J774 amounted to 47200 nM.
In the case of `COC(=O)c1c[nH]c2cc(CN3CCN(Cc4ccc(OC)cc4)CC3)c(C)cc2c1=O`, the EC50 in the experiment with J774 was more than 20000 nM; with Plasmodium falciparum [2], 2.4 nM; in the experiment on Plasmodium falciparum [4], 1000 nM.
`C[C@H]1[C@@H](O)O[C@@H]2O[C@@]3(C)CC[C@H]4[C@H](C)CC[C@@H]1[C@@]24OO3` [ARTENIMOL] returned an EC50 in the experiment on J774 of 1500 nM.
Take `COC(=O)c1c[nH]c2cc(N3CCN(c4ccccc4)CC3)c(C)cc2c1=O`: the EC50 with J774 was 17000 nM; in the experiment with Plasmodium falciparum [2], 46 nM; with Plasmodium falciparum [4], 1100 nM. Further, the inhibition in vivo at 50 mg/kg in the experiment with Plasmodium berghei [1] came to 31.6%.
